Legend:
Hepatitis C virus [1] = experiment: Antiviral activity against Hepatitis C virus harboring wild-type NS5B infected in human lunet cells by luciferase-based replicon assay; assay type: functional, Hepacivirus hominis
Summary of the method: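 ET-lunet cells with the ET genotype 1b replicon, wild-type or S96T/N142T (ET replicon with these mutations electroporated into Lunet cells, selected in 0.2 mg/ml G418). 3,000 cells/well, 4 days with serially diluted compound. Firefly luciferase luminescence read-out; EC90 from dose–response.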

Hepatitis C virus [2] = experiment: Antiviral activity against Hepatitis C virus genotype 1b harboring Ntat protein assessed as viral RNA level by quantitative real-time PCR; assay type: functional, organism-based, Hepacivirus hominis
Influenza A virus [3] = experiment: Antiviral activity against Influenza A virus (A/Viet Nam/1203/2004(H5N1)) infected in HFF by neutral red assay; assay type: functional, organism-based
Hepatitis C virus [4] = experiment: Antiviral activity against Hepatitis C virus isolate Con1 harboring Btat protein assessed as viral RNA level by quantitative real-time PCR; assay type: functional, organism-based, Hepacivirus hominis
[5] = Cytotoxicity against human CEM cells assessed as effect on cellular GAPDH RNA level after 8 days by quantitative real-time PCR; assay type: cell-based; conditions: CEM (CCRF-CEM) cells
Hepatitis C virus [6] = experiment: Antiviral activity against Hepatitis C virus H77; assay type: functional, organism-based, Hepacivirus hominis; conditions: genotype 1a H77
[7] = molecular target: T1, DNA-directed RNA polymerase II subunit RPB1 (Homo sapiens, UniProt P24928); experiment: Inhibition of human RNA polymerase at 2 uM
Yellow fever virus = experiment: Antiviral activity against Yellow fever virus 17D by neutral red assay; assay type: functional
Hepatitis C virus [8] = experiment: Selectivity ratio of EC90 for Hepatitis C virus harboring NS5B polymerase S96T mutant gene to EC90 for HCV harboring wild type NS5B polymerase; assay type: functional, Hepacivirus hominis
Influenza A virus [9] = experiment: Antiviral activity against Influenza A virus (A/Brisbane/10/2007(H3N2)) infected in HFF by neutral red assay; assay type: functional, organism-based
[10] = Cytotoxicity against human HepAD38 cells; assay type: cell-based
[11] = Cytotoxicity against human erythroid progenitor cells after 14 to 16 days by colony formation assay; assay type: cell-based
Summary of the method: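 Normal human bone marrow erythroid and myeloid progenitors, 2 × 10^4 cells per culture in methylcellulose with rh-SCF 50 ng/ml, rh-IL-3 10 ng/ml, rh-GM-CSF 10 ng/ml and rh-EPO 3 U/ml. Compound up to 50 μM, DMSO control 0.1%, 14–16 days.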

[12] = Cytotoxicity against human HepG2 cells assessed as inhibition of mitochondrial DNA synthesis; assay type: cell-based
Summary of the method: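 HepG2 or CEM cells incubated 14 days with compound up to 100 μM, ddC as control. Medium and compound replenished on days 7 and 11. Mitochondrial COXII gene and nuclear rDNA measured by multiplex quantitative RT-PCR.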

DNA polymerase beta = DNA polymerase beta (Homo sapiens, UniProt P06746); experiment: Inhibition of human DNA polymerase beta assessed as incorporation of [alpha-32P]dCTP up to 1mM preincubated for 30 mins by whatman DE81 paper binding assay
Summary of the method: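 Human DNA polymerase β at 18 μg/ml final, in 50 mM Tris pH 7.5, 50 mM NaCl, 5 mM MgCl2, activated calf thymus DNA and 20 μM each dNTP with [α-32P]dCTP. Triphosphate up to 1 mM. 37°C, stopped at 30 min with EDTA. Products quantified by DE81 paper binding; IC50 by nonlinear fit.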

[13] = molecular target: T1, DNA-directed RNA polymerase II subunit RPB1; experiment: Inhibition of human RNA polymerase 2 assessed as synthesis of RNA products at 500 uM
Summary of the method: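 In vitro transcription by HeLa nuclear extract from CMV immediate-early promoter DNA. Mix: 400 μM ATP, CTP and UTP, 16 μM GTP, [α-32P]GTP, 3 mM MgCl2, in 20 mM HEPES pH 7.9 buffer with KCl, EDTA, DTT and glycerol. Inhibitor up to 1 mM. 30°C for 60 min. RNA purified, run on 6% sequencing gel and quantified by phosphorimager.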

[14] = molecular target: T2, DNA polymerase subunit gamma-1 (Homo sapiens, UniProt P54098); experiment: Inhibition of human DNA polymerase gamma assessed as incorporation of [alpha-32P]dCTP up to 1mM preincubated for 30 mins by whatman DE81 paper binding assay
T2 sequence (P54098 whole entry): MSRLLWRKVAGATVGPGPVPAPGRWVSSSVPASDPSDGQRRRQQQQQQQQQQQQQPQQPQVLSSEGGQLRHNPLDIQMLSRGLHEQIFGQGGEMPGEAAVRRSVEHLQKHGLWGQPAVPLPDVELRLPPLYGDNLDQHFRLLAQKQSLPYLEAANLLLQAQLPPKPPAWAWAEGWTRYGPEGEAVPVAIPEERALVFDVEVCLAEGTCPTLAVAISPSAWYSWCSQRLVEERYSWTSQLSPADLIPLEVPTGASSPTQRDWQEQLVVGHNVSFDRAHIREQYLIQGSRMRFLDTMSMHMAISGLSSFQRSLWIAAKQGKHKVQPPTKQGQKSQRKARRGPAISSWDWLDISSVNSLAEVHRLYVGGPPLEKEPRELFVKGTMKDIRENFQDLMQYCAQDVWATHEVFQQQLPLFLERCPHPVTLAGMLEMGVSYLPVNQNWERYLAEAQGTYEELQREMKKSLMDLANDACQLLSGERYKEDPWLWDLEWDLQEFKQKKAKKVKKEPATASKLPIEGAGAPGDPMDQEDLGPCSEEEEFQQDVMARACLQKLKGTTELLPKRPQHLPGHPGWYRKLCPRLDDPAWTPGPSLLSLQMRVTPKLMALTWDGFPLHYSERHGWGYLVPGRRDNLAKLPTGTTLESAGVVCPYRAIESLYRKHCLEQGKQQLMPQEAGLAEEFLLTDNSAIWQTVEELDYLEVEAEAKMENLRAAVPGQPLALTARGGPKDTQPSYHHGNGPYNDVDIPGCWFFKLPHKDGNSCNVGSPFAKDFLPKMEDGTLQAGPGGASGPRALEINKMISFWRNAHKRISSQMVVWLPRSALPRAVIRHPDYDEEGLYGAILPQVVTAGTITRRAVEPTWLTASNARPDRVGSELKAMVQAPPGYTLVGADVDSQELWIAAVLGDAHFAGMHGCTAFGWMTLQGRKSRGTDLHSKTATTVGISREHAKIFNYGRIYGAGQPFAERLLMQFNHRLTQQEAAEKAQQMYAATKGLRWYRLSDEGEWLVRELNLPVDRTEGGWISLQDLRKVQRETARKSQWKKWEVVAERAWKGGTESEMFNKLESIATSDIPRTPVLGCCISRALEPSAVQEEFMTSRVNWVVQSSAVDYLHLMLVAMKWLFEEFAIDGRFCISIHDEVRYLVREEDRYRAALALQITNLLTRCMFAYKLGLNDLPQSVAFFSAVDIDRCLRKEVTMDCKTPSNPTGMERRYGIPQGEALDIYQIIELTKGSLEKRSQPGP
Summary of the method: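 Human DNA polymerase α (20 μg/ml) or γ (50 μg/ml) in 50 mM Tris pH 7.5, 50 mM NaCl, activated calf thymus DNA, 20 μM each dNTP, [α-32P]dCTP, 5 mM MgCl2. Nucleotide inhibitor up to 1 mM. 37°C, quenched with EDTA at 30 min. Product measured by DE81 paper binding; IC50 by nonlinear fit.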

Structure (SMILES)	EC90 (Hepatitis C virus [1])	EC50 (Hepatitis C virus [2])	EC90 (Hepatitis C virus [2])	EC50 (Influenza A virus [3])	EC50 (Hepatitis C virus [4])	EC90 (Hepatitis C virus [4])	CC50 at 192 h [5]	EC50 (Hepatitis C virus [6])	EC90 (Hepatitis C virus [6])	fold change (FC) [7]	EC50 (Yellow fever virus)	Selectivity ratio (Hepatitis C virus [8])	EC50 (Influenza A virus [9])	CC50 [10]	CC50 [11]	CC90 [12]	IC50 (DNA polymerase beta)	inhibition [13]	IC50 [14]
CC(C)OC(=O)[C@H](C)NP(=O)(OC[C@H]1O[C@@H](n2ccc(=O)[nH]c2=O)[C@](C)(F)[C@@H]1O)Oc1ccccc1 (some centres undefined)	0.52 µM	0.093 µM	0.75 µM	> 100 µM	0.09 µM	0.65 µM	> 100 µM	0.19 µM	0.34 µM	5	> 100 µM	0.66	> 100 µM	> 100 µM	> 50 µM	< 3 µM			
C[C@@]1(F)[C@H](O)[C@@H](COP(=O)(O)OP(=O)(O)OP(=O)(O)O)O[C@H]1n1ccc(=O)[nH]c1=O [GS-461203]																	> 1000 µM	85%	> 1000 µM
